From ChEMBL document CHEMBL1125075, “Synthesis of a new class of 2,3-dihydro-2-oxo-1H-benzimidazole-1-carboxylic acid derivatives as highly potent 5-HT3 receptor antagonists” (J Med Chem, 1990)

Legend:
Rattus norvegicus = assay: Effective dose that causes 50% reduction of serotonin effect in rats intravenously; assay type: functional
Method in brief: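 Rat 5-HT-induced von Bezold-Jarisch reflex. ED50 is the antagonist dose giving 50% reduction of the serotonin effect, calculated by linear regression. Means with 95% confidence limits.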

[1] = molecular target: T1, Serotonin 3 (5-HT3) receptor (Rattus norvegicus, UniProt P35563+Q9JJ16); assay: Concentration that inhibits the binding of radioligand, [3H]-ICS 205930, to 5-hydroxytryptamine 3 receptor from rat cortex
T1 sequence (P35563 whole entry): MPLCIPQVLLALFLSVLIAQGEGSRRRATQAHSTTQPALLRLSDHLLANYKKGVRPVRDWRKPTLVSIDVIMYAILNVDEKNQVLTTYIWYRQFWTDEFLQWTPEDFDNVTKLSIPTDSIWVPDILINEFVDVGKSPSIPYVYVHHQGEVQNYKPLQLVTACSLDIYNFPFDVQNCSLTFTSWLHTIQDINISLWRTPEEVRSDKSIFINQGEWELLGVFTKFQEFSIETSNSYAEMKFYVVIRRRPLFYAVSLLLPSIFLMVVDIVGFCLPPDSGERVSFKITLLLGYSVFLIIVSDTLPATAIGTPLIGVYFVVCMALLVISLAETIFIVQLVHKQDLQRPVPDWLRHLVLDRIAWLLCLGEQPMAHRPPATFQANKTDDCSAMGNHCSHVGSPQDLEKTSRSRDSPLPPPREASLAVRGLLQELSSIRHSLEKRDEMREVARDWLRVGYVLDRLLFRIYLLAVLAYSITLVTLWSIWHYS
T1 sequence (Q9JJ16 whole entry): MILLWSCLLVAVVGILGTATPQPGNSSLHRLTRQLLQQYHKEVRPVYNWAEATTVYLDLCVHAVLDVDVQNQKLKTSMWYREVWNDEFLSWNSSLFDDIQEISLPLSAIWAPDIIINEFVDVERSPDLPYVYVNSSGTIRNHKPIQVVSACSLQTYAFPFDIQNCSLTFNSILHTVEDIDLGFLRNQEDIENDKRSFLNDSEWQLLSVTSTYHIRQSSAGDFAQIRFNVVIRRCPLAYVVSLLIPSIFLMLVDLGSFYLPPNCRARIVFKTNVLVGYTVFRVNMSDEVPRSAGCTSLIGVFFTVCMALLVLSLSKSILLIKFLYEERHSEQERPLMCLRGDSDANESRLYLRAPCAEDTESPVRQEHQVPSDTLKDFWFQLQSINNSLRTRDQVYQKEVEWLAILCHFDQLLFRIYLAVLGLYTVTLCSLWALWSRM
Method in brief: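 Rat cerebral cortex P2 fraction homogenised in 50 mM Tris·HCl pH 7.4 with 0.1% ascorbate, 4 mM CaCl2 and 10 μM pargyline, about 500 μg/mL protein. Incubated with 0.5–2.0 nM [3H]ICS 205930 (82.7 Ci/mmol) and a range of test concentrations, 30 °C for 30 min. Nonspecific binding with 10 μM reference antagonist; GF/B filtration; triplicate; Ki by computer fit.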

[2] = Rattus norvegicus, iv, read-out: ED50

| SMILES | ED50 (Rattus norvegicus) | ED50 (Rattus norvegicus; [2]) | Ki [1] |
| --- | --- | --- | --- |
| CN1CC2CCC1CC2OC(=O)n1c(=O)[nH]c2ccccc21.O=C(O)CC(O)(CC(=O)O)C(=O)O (configuration not stated) | 18.9 nM/kg |  |  |
| CN1C2CCC1CC(NC(=O)n1c(=O)n(C)c3ccccc31)C2 (configuration not stated) |  | 0.0054 µmol/kg | 1.7 nM |
| CN1C2CCC1CC(NC(=O)n1c(=O)[nH]c3ccccc31)C2 (configuration not stated) | 1 nM/kg |  | 3.75 nM |
| CN1C2CCCC1CC(OC(=O)n1c(=O)[nH]c3ccccc31)C2.O=C(O)CC(O)(CC(=O)O)C(=O)O (configuration not stated) | >3000 nM/kg |  | > 1000 nM |
| Cc1ccc2c(c1)[nH]c(=O)n2C(=O)OC1CC2CCC(C1)N2C (configuration not stated) |  | > 3 µmol/kg | > 1000 nM |
| CN1C2CCC1CC(OC(=O)n1c(=O)[nH]c3ccccc31)C2 (configuration not stated) | 17.9 nM/kg |  | 21.4 nM |
| CN1CCC(NC(=O)n2c(=O)[nH]c3ccccc32)CC1 |  | 1.52 µmol/kg | 436 nM |
| CC(=O)c1ccc2[nH]c(=O)n(C(=O)OC3CC4CCC(C3)N4C)c2c1 (configuration not stated) |  | > 3 µmol/kg | > 1000 nM |
| CN1C2CCC1CC(OC(=O)n1c(=O)[nH]c3ccc(F)cc31)C2 (configuration not stated) |  | 0.062 µmol/kg | 33.9 nM |
| CN1CCC(OC(=O)n2c(=O)[nH]c3ccccc32)CC1 |  | > 3 µmol/kg | > 1000 nM |
| CN1C2CCC1CC(OC(=O)n1c(=O)[nH]c3cc(C(F)(F)F)ccc31)C2 (configuration not stated) |  | > 3 µmol/kg | > 1000 nM |
| CN1C2CCC1CC(NC(=O)n1c(=O)[nH]c3ccccc31)C2.Cl (configuration not stated) | >3000 nM/kg |  | > 1000 nM |
| CN1C2CCCC1CC(OC(=O)n1c(=O)[nH]c3ccccc31)C2.Cl (configuration not stated) | 10.8 nM/kg |  | 2.17 nM |
| CN1C2CCCC1CC(NC(=O)n1c(=O)[nH]c3ccccc31)C2.Cl (configuration not stated) | 1.1 nM/kg |  | 1.53 nM |
| O=C(OC1CC2CCC(C1)N2Cc1ccccc1)n1c(=O)[nH]c2ccccc21 (configuration not stated) |  | > 3 µmol/kg | > 1000 nM |
| CN1C2CCC1CC(OC(=O)n1c(=O)[nH]c3cc(F)ccc31)C2 (configuration not stated) |  | 0.204 µmol/kg | 26.2 nM |
| CC1CC(OC(=O)n2c(=O)[nH]c3ccccc32)CC(C)N1C (configuration not stated) |  | > 3 µmol/kg | > 1000 nM |
| CN1CC2CCC1CC2OC(=O)n1c(=O)[nH]c2ccccc21.Cl (configuration not stated) | >3000 nM/kg |  | > 1000 nM |
| Cc1cccc2c1[nH]c(=O)n2C(=O)OC1CC2CCC(C1)N2C (configuration not stated) |  | 0.0301 µmol/kg | 7.94 nM |
| CN1C2CCC1CC(OC(=O)n1c(=O)n(C)c3ccccc31)C2 (configuration not stated) |  | 0.038 µmol/kg | 12 nM |
| CCn1c(=O)n(C(=O)NC2CC3CCC(C2)N3C)c2ccccc21 (configuration not stated) |  | 0.0051 µmol/kg | 2.3 nM |

| SMILES | ED50 (Rattus norvegicus) | ED50 (Rattus norvegicus; [2]) | Ki [1] |
| --- | --- | --- | --- |
| CCn1c(=O)n(C(=O)OC2CC3CCC(C2)N3C)c2ccccc21 (configuration not stated) |  | 0.0097 µmol/kg | 18 nM |
| O=C(OC1CCNCC1)n1c(=O)[nH]c2ccccc21 |  | 0.487 µmol/kg | 72.4 nM |
| COc1ccc2[nH]c(=O)n(C(=O)OC3CC4CCC(C3)N4C)c2c1 (configuration not stated) |  |  | > 1000 nM |
| CN1C2CCC1CC(OC(=O)n1c(=O)[nH]c3ccccc31)C2.Cl (configuration not stated) | 3982 nM/kg |  | > 1000 nM |
| O=C(OC1CN2CCC1CC2)n1c(=O)[nH]c2ccccc21 (configuration not stated) |  | 0.8 µmol/kg | 16.3 nM |
| CN1C2CCC1CC(OC(=O)n1c(=O)[nH]c3cc(Cl)ccc31)C2 (configuration not stated) |  | > 3 µmol/kg | > 1000 nM |
| O=C(OC12CCN(CC1)CC2)n1c(=O)[nH]c2ccccc21 |  | > 3 µmol/kg | > 1000 nM |
| Cc1cc2[nH]c(=O)n(C(=O)OC3CC4CCC(C3)N4C)c2cc1C (configuration not stated) |  | > 3 µmol/kg | > 1000 nM |
| CCN1C2CCC1CC(OC(=O)n1c(=O)[nH]c3ccccc31)C2 (configuration not stated) |  | > 3 µmol/kg | > 1000 nM |
| Cc1cccc2[nH]c(=O)n(C(=O)OC3CC4CCC(C3)N4C)c12 (configuration not stated) |  | > 3 µmol/kg | 306 nM |
| C[N+]1(C)C2CCC1CC(OC(=O)n1c(=O)[nH]c3ccccc31)C2 (configuration not stated) |  | 0.0093 µmol/kg | 33.6 nM |
| CN(C(=O)n1c(=O)[nH]c2ccccc21)C1CC2CCCC(C1)N2C (configuration not stated) |  | > 3 µmol/kg | > 1000 nM |
| CN1C2CCCC1CC(NC(=O)n1c(=O)n(C)c3ccccc31)C2 (configuration not stated) |  | 0.0015 µmol/kg | 0.89 nM |
| O=C(NC1CCN2CCCC1C2)n1c(=O)[nH]c2ccccc21 (configuration not stated) |  | 0.289 µmol/kg | 20.2 nM |
| O=C(NC1CN2CCC1CC2)n1c(=O)[nH]c2ccccc21 (configuration not stated) |  | 0.0035 µmol/kg | 2.07 nM |
| CN1C2CCCC1CC(NC(=O)n1c(=O)[nH]c3ccccc31)C2 (configuration not stated) | 905 nM/kg |  | 130 nM |
| O=C(NC1CC2CCC(C1)N2Cc1ccccc1)n1c(=O)[nH]c2ccccc21 (configuration not stated) |  | > 3 µmol/kg | > 1000 nM |
| CN1C2CCC1C(OC(=O)n1c(=O)[nH]c3ccccc31)C2 (configuration not stated) |  | > 3 µmol/kg | > 1000 nM |
| COc1ccc2c(c1)[nH]c(=O)n2C(=O)OC1CC2CCC(C1)N2C (configuration not stated) |  | > 3 µmol/kg | > 1000 nM |
| CN1[C@@H]2CC[C@H]1C[C@@H](OC(=O)c1cc(Cl)cc(Cl)c1)C2 [BEMESETRON] |  | 0.195 µmol/kg | 24.4 nM |
| CN1[C@@H]2CC[C@H]1C[C@@H](OC(=O)c1c[nH]c3ccccc13)C2 [TROPISETRON] |  | 0.0021 µmol/kg | 1.71 nM |
